Results published in ChEMBL document CHEMBL1772984, “Inhibitor selectivity of a new class of oseltamivir analogs against viral neuraminidase over human neuraminidase enzymes” (Bioorg Med Chem, 2011).
Activity calls are given as the source filed them. The calls are words filed in the database; no cut-off is given here.

Assays:
[1] = molecular target: T1, Sialidase-3 (Homo sapiens) (UniProt Q9UQ49); experiment: (§1) Inhibition of human NEU3 using 4MU-NA as substrate after 1 hr by fluorescence assay
T1 sequence (whole entry): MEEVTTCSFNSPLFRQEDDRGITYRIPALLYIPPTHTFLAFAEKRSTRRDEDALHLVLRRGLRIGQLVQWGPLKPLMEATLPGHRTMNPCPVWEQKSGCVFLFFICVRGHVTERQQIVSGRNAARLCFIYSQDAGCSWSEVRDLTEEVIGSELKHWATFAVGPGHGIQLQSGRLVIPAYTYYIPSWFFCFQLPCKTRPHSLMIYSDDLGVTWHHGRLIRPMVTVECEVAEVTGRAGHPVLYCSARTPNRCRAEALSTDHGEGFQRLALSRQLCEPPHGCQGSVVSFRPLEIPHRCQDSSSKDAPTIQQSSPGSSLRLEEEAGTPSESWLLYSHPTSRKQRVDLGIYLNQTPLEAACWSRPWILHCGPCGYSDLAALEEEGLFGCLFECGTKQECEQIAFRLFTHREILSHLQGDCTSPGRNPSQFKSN
How it was run: (§2)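 Recombinant human NEU3 was used as an N-terminal MBP fusion, expressed in E. coli. Enzyme (0.1 mg/mL before mixing) was preincubated with inhibitor (eight serial-dilution concentrations, five replicates) for 30 min at 37 °C. 4MU-NA was then added from a 1 mM stock in 0.1 M sodium acetate pH 5.0 and incubated 1 h.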

[2] = molecular target: T2, Sialidase-4 (Homo sapiens) (UniProt Q8WWR8); experiment: (§3) Inhibition of human NEU4 using 4MU-NA as substrate after 1 hr by fluorescence assay
T2 sequence (whole entry): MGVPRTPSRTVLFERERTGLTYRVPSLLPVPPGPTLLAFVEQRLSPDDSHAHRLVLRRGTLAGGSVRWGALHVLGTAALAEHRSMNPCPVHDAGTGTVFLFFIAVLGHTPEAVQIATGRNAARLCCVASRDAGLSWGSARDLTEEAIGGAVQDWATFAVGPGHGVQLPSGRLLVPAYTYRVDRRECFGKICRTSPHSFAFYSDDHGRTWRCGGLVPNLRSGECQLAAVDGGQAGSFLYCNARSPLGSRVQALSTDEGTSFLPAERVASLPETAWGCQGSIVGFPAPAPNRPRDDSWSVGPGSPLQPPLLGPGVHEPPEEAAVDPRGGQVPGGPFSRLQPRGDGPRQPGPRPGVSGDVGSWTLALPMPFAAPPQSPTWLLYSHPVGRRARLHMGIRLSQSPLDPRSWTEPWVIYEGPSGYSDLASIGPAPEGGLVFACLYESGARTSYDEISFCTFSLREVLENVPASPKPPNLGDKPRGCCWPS
How it was run: (§4)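 Recombinant human NEU4 was used as a GST fusion, expressed in E. coli BL21(DE3) pLysS and glutathione-agarose purified. Enzyme (0.1 mg/mL before mixing) was preincubated 30 min at 37 °C with inhibitor (eight serial-dilution concentrations, five replicates). 4MU-NA was added from a 1 mM stock in 0.1 M sodium acetate pH 4.5 for 1 h.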

Sialidase-3 = molecular target: T3, Sialidase-3 (Homo sapiens, UniProt Q9UQ49); experiment: as §1; how it was run: as §2
T3 sequence (Q9UQ49 whole entry): T1 sequence (whole entry)

Sialidase-4 = molecular target: T4, Sialidase-4 (Homo sapiens, UniProt Q8WWR8); experiment: as §3; how it was run: as §4
T4 sequence (Q8WWR8 whole entry): T2 sequence (whole entry)

[3] = Inhibition of viral Neuraminidase

In the case of `CCC(CC)O[C@@H]1CC(C(=O)O)=C[C@H](n2cc(CCc3ccccc3)nn2)[C@H]1NC(C)=O`, the inhibition [1] is reported as “inactive” and the inhibition [2] is reported as “inactive”.

Work on `CCC(CC)O[C@@H]1CC(C(=O)O)=C[C@H](N)[C@H]1NC(C)=O` yielded an IC50 (Sialidase-3) of over 1000 µM and an IC50 (Sialidase-4) of over 1000 µM.

For `CCC(CC)O[C@@H]1CC(C(=O)O)=C[C@H](n2cc(C(O)CC)nn2)[C@H]1NC(C)=O` (some centres undefined), the Ki [3] was 0.072 µM.

`CCC(CC)O[C@@H]1CC(C(=O)O)=C[C@H](n2cc([C@]3(O)CC[C@H]4[C@@H]5CCc6cc(O)ccc6[C@H]5CC[C@@]43C)nn2)[C@H]1NC(C)=O` gave an IC50 (Sialidase-3) of 350 µM and an IC50 (Sialidase-4) of 800 µM.

For `CCC(CC)O[C@@H]1CC(C(=O)O)=C[C@H](n2cc(C(C)(C)O)nn2)[C@H]1NC(C)=O`, the IC50 (Sialidase-3) was over 1000 µM, the inhibition [1] was “inactive” and the IC50 (Sialidase-4) was over 1000 µM. The inhibition [2] was “inactive”.

For `CC(=O)N[C@H]1[C@H]([C@H](O)[C@H](O)CO)OC(C(=O)O)=C[C@@H]1O` [NEU5AC2EN], the IC50 (Sialidase-3) was 30 µM.

With `CCC(CC)O[C@@H]1CC(C(=O)O)C=C(n2cc(C(C)(C)O)nn2)[C@H]1NC(C)=O` (some centres undefined) the IC50 (Sialidase-4) was over 1000 µM and the inhibition [2] was “inactive”.
